These results are taken from ChEMBL document CHEMBL1124233, “Clofazimine analogues active against a clofazimine-resistant organism” (J Med Chem, 1988).

Holding throughout (format): functional, organism-based
The subject of assay [1] is Mycolicibacterium smegmatis. Briefly: Concentration for 100% inhibition of growth of dapsone sensitive Mycobacterium smegmatis 607 strain in vitro. A digest of the protocol: (§1)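 M. smegmatis ATCC607-derived strains (one of three used, including a dapsone-sensitive one) were grown in modified Kirchner's medium with 0.5% Tween 80, inoculated with 10^5 viable cells. Drugs were added in DMSO (2% final). Roller tubes were incubated at 37 °C for 72 h. Growth was read as spectrophotometric transmission.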

The test system of assay [2] is Mycolicibacterium smegmatis. Briefly: 100% inhibition of growth of rifampicin resistant Mycobacterium smegmatis 607 strain in vitro. A digest of the protocol:
as §1

For assay [3], the system named is Mycolicibacterium smegmatis. Briefly: 100% inhibition of growth of clofazimine resistant Mycobacterium smegmatis 607 strain in vitro. The method in brief:
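Strain: 20× step-up clofazimine-resistant mutant of M. smegmatis ATCC607. 10^5 viable cells inoculated into modified Kirchner's medium with 0.5% Tween 80. Drugs were added in DMSO (2% final in all tubes). Roller tubes were incubated at 37 °C for 72 h. Growth was read as optical transmission in a spectrophotometer.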

As to `CCC/N=c1\cc2n(-c3ccccc3)c3ccccc3nc-2cc1Nc1ccccc1`, the figures for the Concentration in assay [1], in assay [2] and in assay [3] were 2 µg/mL, 3 µg/mL and 20 µg/mL, respectively.
On the same counts, the results for `c1ccc(Nc2cc3nc4ccccc4n(-c4ccccc4)c-3c/c2=N\CCN2CCCCC2)cc1` are 0.4 µg/mL, 0.4 µg/mL and 2 µg/mL.
For `Clc1ccc2c(c1)nc1cc(Nc3ccccc3)/c(=N/C3CCCCC3)cc-1n2-c1ccccc1` the same measures were 3 µg/mL, 0.6 µg/mL and 20 µg/mL.
For `CCCC/N=c1\cc2n(-c3ccc(Cl)cc3)c3ccccc3nc-2cc1Nc1ccc(Cl)cc1`, the Concentration in assay [1] is 3 µg/mL; in assay [2], 3 µg/mL; in assay [3] it was 100 µg/mL.
With `COC(C/N=c1\cc2n(-c3ccc(Cl)cc3)c3ccccc3nc-2cc1Nc1ccc(Cl)cc1)OC`, the results for the Concentration in assay [1], in assay [2] and in assay [3] were 4 µg/mL, 5 µg/mL and 60 µg/mL, respectively.
For `CCCC/N=c1\cc2n(-c3ccccc3)c3ccc(Cl)cc3nc-2cc1Nc1ccccc1` the same measures were 2 µg/mL, 3 µg/mL and 100 µg/mL.
Regarding `CCC(CO)/N=c1\cc2n(-c3ccccc3)c3ccccc3nc-2cc1Nc1ccccc1` (configuration not stated), the Concentration is 2 µg/mL in assay [1], 30 µg/mL in assay [2] and 100 µg/mL in assay [3].
For `Clc1ccc(Nc2cc3nc4ccccc4n(-c4ccc(Cl)cc4)c-3c/c2=N\C2CCCCCC2)cc1` the same measures were 2 µg/mL, 3 µg/mL and 50 µg/mL.
On the same counts, the results for `CC1CCCCN1CCC/N=c1\cc2n(-c3ccccc3)c3ccccc3nc-2cc1Nc1ccccc1` (configuration not stated) are 0.3 µg/mL, 0.3 µg/mL and 2 µg/mL.
For `CCN(CC)CCC/N=c1\cc2n(-c3ccc(Cl)cc3)c3ccccc3nc-2cc1Nc1ccc(Cl)cc1` the same measures were 0.2 µg/mL, 0.2 µg/mL and 1 µg/mL.
`Clc1ccc2c(c1)nc1cc(Nc3ccccc3)/c(=N/CC3CCNCC3)cc-1n2-c1ccccc1`: the Concentration amounted to 0.2 µg/mL in assay [1], 0.4 µg/mL in assay [2] and 1 µg/mL in assay [3].
For `OCCNCC/N=c1\cc2n(-c3ccccc3)c3ccc(Cl)cc3nc-2cc1Nc1ccccc1` the same measures were 5 µg/mL, 10 µg/mL and 20 µg/mL.
For `O=C1CCCN1CC/N=c1\cc2n(-c3ccc(Cl)cc3)c3ccccc3nc-2cc1Nc1ccc(Cl)cc1` the same measures were 1 µg/mL, 1.6 µg/mL and 20 µg/mL.
For `CCOc1ccc(Nc2cc3nc4ccccc4n(-c4ccc(OCC)cc4)c-3c/c2=N\CCO)cc1` the same measures were 5 µg/mL, 10 µg/mL and 20 µg/mL.
As for `CC1CCC(/N=c2\cc3n(-c4ccccc4)c4ccccc4nc-3cc2Nc2ccccc2)CC1` (configuration not stated), the figures for the Concentration in assay [1], in assay [2] and in assay [3] were 6 µg/mL, 8 µg/mL and 100 µg/mL, respectively.
On the same counts, the results for `CN1CCN(CCC/N=c2\cc3n(-c4ccc(Cl)cc4)c4ccccc4nc-3cc2Nc2ccc(Cl)cc2)CC1` are 0.3 µg/mL, 0.3 µg/mL and 1 µg/mL.
On to `Clc1ccc(Nc2cc3nc4ccccc4n(-c4ccc(Cl)cc4)c-3c/c2=N\C2CCCCC2)cc1`, for which the figures for the Concentration in assay [1], in assay [2] and in assay [3] were 2 µg/mL, 1 µg/mL and 20 µg/mL, respectively.
For `c1ccc(Nc2cc3nc4ccccc4n(-c4ccccc4)c-3c/c2=N\C2CCCCCC2)cc1`, the values for the Concentration in assay [1], in assay [2] and in assay [3] were 2 µg/mL, 2 µg/mL and 20 µg/mL, respectively.
In the case of `CCN(CC)CCCC(C)/N=c1\cc2n(-c3ccc(Cl)cc3)c3ccccc3nc-2cc1Nc1ccc(Cl)cc1` (configuration not stated), the Concentration was determined as 0.2 µg/mL in assay [1], 0.2 µg/mL in assay [2] and 2 µg/mL in assay [3].
